The RNAGym collection of RNA variant scans (doi:10.1002/anie.201605470)

B1: Osa-1-4 twister ribozyme (parent)
chain: CCGCCUAACACUGCCAAUGCCGGUCCCAAGCCCGGAUAAAAGUGGAGGGGGCGG

Variants of: B1
Assay: self-cleavage, relative activity (ratio to wild type); higher = more cleavage; co-transcriptional
Outline: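 The 48 positions downstream of the cleavage site in a DNA template for a 54-nucleotide Oryza sativa twister ribozyme carried 97 % wild-type base and 1 % of each other base. After in vitro transcription (2 h, 37 °C) with co-transcriptional self-cleavage, the RNA was reverse-transcribed with a template-switching oligonucleotide, PCR-amplified and deep-sequenced. Relative activity is the fraction cleaved, judged by reads with or without upstream sequence and normalised to wild type.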

Row | Variant | self-cleavage
1 | CCGCCUAACACUGCCAAUGCCGGUACCAAGCCCGGAUAAAAGUGGAGGGGGAGG | 0.14
2 | CCGCCUAACACUGCCAAUGCCGGUACCAAGCCCGGAUAAAAGUGGAGGGGGGGG | 0.17
3 | CCGCCUAACACUGCCAAUGCCGUUCCCAAGCCCGGAGAAAAGUGGAGGGGGCGG | 0.19
4 | CCGCCUAACACUGCCAAUGCCGUUCCCAAGCCCGGAAAAAAGUGGAGGGGGCGG | 0.14
5 | CCGCCUAACACUGCCAAUGCCGUUCCCAAGCCCGGACAAAAGUGGAGGGGGCGG | 0.16
6 | CCGCCUAACACUGCCAAUGCCGGUACCAAGCCCGCAUAAAAGUGGAGGGGGCGG | 0.05
7 | CCGCCUAACACUGCCAAUGCCGGUACCAAGCCCGAAUAAAAGUGGAGGGGGCGG | 0.18
8 | CCGCCUAACACUGCCAAUGCCGGUACCAAGCCCGUAUAAAAGUGGAGGGGGCGG | 0.09
9 | CCGCCUAACACUGCCAAUGCCGAUACCAAGCCCGGAUAAAAGUGGAGGGGGCGG | 0.06
10 | CCGCCUAACACUGCCAAUGCCGUUACCAAGCCCGGAUAAAAGUGGAGGGGGCGG | 0.03
11 | CCGCCUAACACUGCCAAUGCCGCUACCAAGCCCGGAUAAAAGUGGAGGGGGCGG | 0.02
12 | CCGCCUAACACUGCCAAUGCCGGACCCAAGCCCGGAUAAAAGCGGAGGGGGCGG | 0.07
13 | CCGCCUAACACUGCCAAUGCCGGACCCAAGCCCGGAUAAAAGGGGAGGGGGCGG | 0.05
14 | CCGCCUAACACUGCCAAUGCCGGACCCAAGCCCGGAUAAAAGAGGAGGGGGCGG | 0.07
15 | CCGCCUAACACUGCCAAUGCCCGUACCAAGCCCGGAUAAAAGUGGAGGGGGCGG | 0.03
16 | CCGCCUAACACUGCCAAUGCCAGUACCAAGCCCGGAUAAAAGUGGAGGGGGCGG | 0.15
17 | CCGCCUAACACUGCCAAUGCCUGUACCAAGCCCGGAUAAAAGUGGAGGGGGCGG | 0.07
18 | CCGCCUAACACUGCCAAUGCCGGACCCAAGCCCGGAGAAAAGUGGAGGGGGCGG | 0.49
19 | CCGCCUAACACUGCCAAUGCCGGACCCAAGCCCGGAAAAAAGUGGAGGGGGCGG | 0.34
20 | CCGCCUAACACUGCCAAUGCCGGACCCAAGCCCGGACAAAAGUGGAGGGGGCGG | 0.28
21 | CCGCCUAACACUGCCAAUGCCGGUACCAAGCCCGGAUAAAAGUGGAGUGGGCGG | 0.03
22 | CCGCCUAACACUGCCAAUGCCGGUACCAAGCCCGGAUAAAAGUGGAGCGGGCGG | 0.03
23 | CCGCCUAACACUGCCAAUGCCGGUACCAAGCCCGGAUAAAAGUGGAGAGGGCGG | 0.03
24 | CCGCCUAACACUGCCAAUGCCGGGCCCAAGCCCGGAUAAAAGCGGAGGGGGCGG | 0.03
25 | CCGCCUAACACUGCCAAUGCCGGGCCCAAGCCCGGAUAAAAGAGGAGGGGGCGG | 0.03

Row | Variant | self-cleavage
26 | CCGCCUAACACUGCCAAUGCCGGGCCCAAGCCCGGAUAAAAGGGGAGGGGGCGG | 0.07
27 | CCGCCUAAGACUGCCAAUGCCGGUACCAAGCCCGGAUAAAAGUGGAGGGGGCGG | 0.08
28 | CCGCCUAAUACUGCCAAUGCCGGUACCAAGCCCGGAUAAAAGUGGAGGGGGCGG | 0.06
29 | CCGCCUAAAACUGCCAAUGCCGGUACCAAGCCCGGAUAAAAGUGGAGGGGGCGG | 0.05
30 | CCGCCUAACACUGCCAAUGCCGGGCCCAAGCCCGGAAAAAAGUGGAGGGGGCGG | 0.04
31 | CCGCCUAACACUGCCAAUGCCGGGCCCAAGCCCGGAGAAAAGUGGAGGGGGCGG | 0.04
32 | CCGCCUAACACUGCCAAUGCCGGGCCCAAGCCCGGACAAAAGUGGAGGGGGCGG | 0.02
33 | CCGCCUAACACUGCCAAUGCCGGUACCAAGCCCGGAUAAAAGUGGAAGGGGCGG | 0.04
34 | CCGCCUAACACUGCCAAUGCCGGUACCAAGCCCGGAUAAAAGUGGAUGGGGCGG | 0.04
35 | CCGCCUAACACUGCCAAUGCCGGUACCAAGCCCGGAUAAAAGUGGACGGGGCGG | 0.03
36 | CCGCCUAACACUGCCAAUGCCGGUACCAAGCCAGGAUAAAAGUGGAGGGGGCGG | 0.05
37 | CCGCCUAACACUGCCAAUGCCGGUACCAAGCCUGGAUAAAAGUGGAGGGGGCGG | 0.07
38 | CCGCCUAACACUGCCAAUGCCGGUACCAAGCCGGGAUAAAAGUGGAGGGGGCGG | 0.02
39 | CCGCCUAACACUCCCAAUGCCGGUACCAAGCCCGGAUAAAAGUGGAGGGGGCGG | 0.02
40 | CCGCCUAACACUACCAAUGCCGGUACCAAGCCCGGAUAAAAGUGGAGGGGGCGG | 0.03
41 | CCGCCUAACACUUCCAAUGCCGGUACCAAGCCCGGAUAAAAGUGGAGGGGGCGG | 0.02
42 | CCGCCUAACACUGCCAAUGCCGGUACCAAGGCCGGAUAAAAGUGGAGGGGGCGG | 0.03
43 | CCGCCUAACACUGCCAAUGCCGGUACCAAGUCCGGAUAAAAGUGGAGGGGGCGG | 0.03
44 | CCGCCUAACACUGCCAAUGCCGGUACCAAGACCGGAUAAAAGUGGAGGGGGCGG | 0.04
45 | CCGCCUAACACUGCCAAUGCCGUCCCCAAGCCCGGAUAAAAGUGGAGGGGGCGG | 0.03
46 | CCGCCUAACACUGCCAAUGCCGUGCCCAAGCCCGGAUAAAAGUGGAGGGGGCGG | 0.02
47 | CCGCCUAACACUGCCAAUGCCGUUCCCAAGCCCGGAUAAAAGAGGAGGGGGCGG | 0.04
48 | CCGCCUAACACUGCCAAUGCCGUUCCCAAGCCCGGAUAAAAGGGGAGGGGGCGG | 0.07
49 | CCGCCUAACACUGCCAAUGCCGUUCCCAAGCCCGGAUAAAAGCGGAGGGGGCGG | 0.04
